The nature of experiment [1]: Cytotoxicity against human C19 cells after 24 hrs by MTT assay. As to conditions: C19, 24 h. In kind it is functional, cell-based. A digest of the protocol: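 Thawed C-19 leukemia cells were grown 48 h in IMDM with penicillin, streptomycin and L-glutamate at 37 °C, 5% CO₂. Plated at 10,000 cells/well in IMDM, held 24 h, then treated 24 h with 0.1–300 µM (0.1% DMSO); DMSO control row. MTT (5 mg/mL in PBS, 20 µL/well) for 2 h, dissolved in DMSO, A490. IC50 from sigmoidal fit of percent survival.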

Experiment [2] in a line: Cytotoxicity against human Caov3 cells after 24 hrs by MTT assay. The following applies: Caov-3, 24 h. Type of experiment: functional, cell-based. An outline of the steps: (§1)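 Cells were grown 72 h in DMEM/F12 with penicillin, streptomycin and L-glutamate, trypsinized and counted. Plated at 10,000 cells/well in IMDM, held 24 h at 37 °C, 5% CO₂, then treated 24 h with 0.1–300 µM (0.1% DMSO); DMSO control row. MTT (5 mg/mL in PBS, 20 µL/well) for 2 h, dissolved in DMSO, A490. Sigmoidal-fit IC50 from percent survival.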

Experiment [3] is described as follows: Cytotoxicity against human WM266.4 cells after 24 hrs by MTT assay. Type of experiment: functional, cell-based. As to conditions: WM 266-4, 24 h. An outline of the steps:
as §1
(Tetrazolium dyes change colour on reduction, which living cells bring about.)

The subject of the next experiment is Streptococcus pyogenes. Put plainly: Antibacterial activity against Streptococcus pyogenes measured after overnight incubation by spectrophotometry. Type of experiment: functional, organism-based. An outline of the steps: (§2)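 Bacteria were grown overnight at 37 °C in Luria broth, subcultured to OD 0.1 and grown 2 h more. Culture was added to cuvettes holding 0.1–300 µM test agent (0.3% DMSO). Controls were DMSO and streptomycin: 0.500 µg/mL for P. aeruginosa, 0.0625 µg/mL for the others. Shaken at 37 °C with OD read every 2.5 h in duplicate to about 7.5 h. IC50 from sigmoidal fit, mean of three trials.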

A further experiment has as its system Staphylococcus aureus. The experiment in a line: Antibacterial activity against Staphylococcus aureus measured after overnight incubation by spectrophotometry. In kind it is functional, organism-based. An outline of the steps:
as §2

Experiment [4] has as its system Mycolicibacterium smegmatis. The experiment in a line: Antibacterial activity against Mycobacterium smegmatis measured every 2.5 hrs by spectrophotometry. Type of experiment: functional, organism-based. A digest of the protocol: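 M. smegmatis MC²155 was grown 48 h at 37 °C with shaking in 7H9 complete medium with Tween, diluted 1:1000 and grown overnight. It was then subcultured to OD 0.1 and grown 2 h. Exposed to 0.1–300 µM (0.3% DMSO), with DMSO and streptomycin 0.250 µg/mL controls. Shaken at 37 °C, OD read every 2.5 h in duplicate to about 7.5 h. Sigmoidal-fit IC50, mean of three trials.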

The subject of a further experiment is Pseudomonas aeruginosa. The experiment in a line: Antibacterial activity against Pseudomonas aeruginosa measured after overnight incubation by spectrophotometry. Type of experiment: functional, organism-based. A digest of the protocol: as §2
A further experiment has as its system Candida albicans. Put plainly: Antibacterial activity against Candida albicans measured every 2.5 hrs by spectrophotometry. In kind it is functional, organism-based. A digest of the protocol: (§3)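 Yeasts were grown overnight at 30 °C: S. cerevisiae in synthetic dextrose medium, C. albicans wild-type diploid in WYPD with glucose. Subcultured to OD 0.1 and grown 2 h. Exposed to 0.1–300 µM (0.3% DMSO), with DMSO and caspofungin 1 µg/mL controls. Shaken at 30 °C, OD read every 2.5 h in duplicate to about 7.5 h. Sigmoidal-fit IC50, mean of three trials.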

For the next experiment, the system named is Saccharomyces cerevisiae. The experiment in a line: Antibacterial activity against Saccharomyces cerevisiae measured every 2.5 hrs by spectrophotometry. Type of experiment: functional, organism-based. A digest of the protocol:
as §3

The next experiment has as its system Escherichia coli. The experiment in a line: Antibacterial activity against Escherichia coli measured after overnight incubation by spectrophotometry. Type of experiment: functional, organism-based. A digest of the protocol: as §2
A further experiment deals with P388. The experiment in a line: Growth inhibition of mouse P388 cells at 10 uM. In kind it is functional. The following applies: read-out: GI.

In brackets after ≈: the same amount, converted by molar mass.

`c1ccc2c(-c3nccc4c3[nH]c3ccccc34)c[nH]c2c1`: the IC50 (usually the concentration that gives 50% inhibition) in experiment [1] was found to be 15.6 µg/mL (≈ 55.1 µM); in experiment [2], 24.9 µg/mL (≈ 87.9 µM); in experiment [3] it was 27.5 µg/mL (≈ 97.1 µM); in the experiment with Streptococcus pyogenes it was 3.4 µg/mL (≈ 12 µM); in the experiment on Staphylococcus aureus it was 6.4 µg/mL (≈ 22.6 µM); in experiment [4], 3.6 µg/mL (≈ 12.7 µM). The IC50 was 27.7 µg/mL (≈ 97.8 µM) with Pseudomonas aeruginosa, more than 30 µg/mL in the experiment with Candida albicans, more than 300 µg/mL in the experiment with Saccharomyces cerevisiae and 12.3 µg/mL (≈ 43.4 µM) in the experiment with Escherichia coli. Further, the inhibition of growth at 10 µM with P388 was found to be 38%.

The values are drawn from ChEMBL document CHEMBL3351516, “Efficient synthesis of eudistomin U and evaluation of its cytotoxicity” (Bioorg Med Chem Lett, 2014).
